Measured values of several laboratories.
Lines come from different studies, so protocols differ.

Structure (SMILES)	test	test system	conditions	endpoint	value
CC[C@H](C)CCCCC(=O)N[C@@H](CCN)C(=O)N[C@H](C(=O)N[C@@H](CCN)C(=O)N[C@H]1CCNC(=O)[C@H]([C@@H](C)O)NC(=O)[C@H](CCN)NC(=O)[C@H](CCN)NC(=O)[C@H](CC(C)C)NC(=O)[C@@H](CC(C)C)NC(=O)[C@H](CCN)NC1=O)[C@@H](C)O		male Sprague-Dawley rat, plasma	intravenous, 5 mg/kg	C0	15400 ng/mL
CC(C)CC(=O)OC[C@H]1O[C@@](C#N)(c2ccc3c(N)ncnn23)[C@H](O)[C@@H]1O	metabolic stability	mouse, hepatocytes	5 µM	half-life	< 4.36 min
CN1CCC[C@H]1c1cccnc1		rat, plasma	intravenous, 0.1 mg/kg	half-life	68 min
CC(=O)c1c(C)c2cnc(Nc3ccc(C4CCN(CCS(C)(=O)=O)CC4)cn3)nc2n(C2CCCC2)c1=O	metabolic stability	mouse, liver microsomes		half-life	72.2 min
Cc1[nH]c(C)c(S(=O)(=O)Nc2ccc(S(F)(F)(F)(F)F)cc2)c1C(=O)N1CCC(F)(F)C1	metabolic stability	mouse, liver microsomes		half-life	20 min
C#Cc1nc(C(=O)N2CCC(NC(=O)c3cnc(-c4ccccc4)s3)(c3nc4ccccc4n3C)CC2)cs1	metabolic stability	mouse, liver microsomes		half-life	~20 min
Cc1ccc2cc(N3CCC4(O)C(=O)c5cc(C)c(C)cc5N=C34)ccc2n1 (stereo not shown)		rat, plasma	intravenous, 2 mg/kg	half-life	186 min
O=c1c2cc(Cl)c(CO)cc2[nH]c(=S)n1Cc1cncnc1	metabolic stability	mouse, liver microsomes	1 µM, pH 7.4	half-life	57.9 min
Cl.Cn1c(=O)n(CCCCN2CCC3(CC2)OCc2ccccc23)c2ccccc21		male Sprague-Dawley rat, plasma	intravenous, 10 mg/kg	half-life	216 min
Cc1[nH]c(C)c(S(=O)(=O)Nc2ccc(S(=O)(=O)F)c(Cl)c2)c1C(=O)N1CCC(F)(F)C1	metabolic stability	mouse, liver microsomes		half-life	32 min
